Experimental data collected from several papers.
Lines come from different studies, so protocols differ. pIC50: −log10 of the molar value.
Observed: cell growth or viability

| Compound | cell line | test | setting | pIC50 |
| --- | --- | --- | --- | --- |
| CC(=NNC(=O)c1cc(-c2ccccc2)n(-c2ccc(S(N)(=O)=O)cc2)n1)c1ccc(C)cc1 | PaCa-2 | fluorescence | 48 h | 4.94 |
| O=C(NO)c1ccc(Cn2cnc3c(Nc4ccc(Br)cc4F)ncnc32)cc1 | MOLT-4 | MTT | 72 h | 6.28 |
| Cc1c(-c2ccc(N3CCc4cccc(C(=O)Nc5nc6ccccc6s5)c4C3)nc2C(=O)O)cnn1CC12CC3CC(C1)CC(C(=O)NCCCCCCCCCCNc1cccc4c1C(=O)N(C1CCC(=O)NC1=O)C4=O)(C3)C2 (stereo not shown) | MOLT-4 | MTS | 48 h | 7.68 |
| O=C(NO)c1ccc(Cn2cnc3c(Nc4cccc([N+](=O)[O-])c4)ncnc32)cc1 | MOLT-4 | MTT | 72 h | 6.04 |
| O=C(CSc1nc2ccccc2s1)N/N=C/c1ccc(OCC(=O)Nc2ccc(Br)cc2)cc1 | LN-229 | MTS | 72 h | 4.56 |
| FC(F)(F)c1ccc(-c2cc(COc3cc(C(F)(F)F)nc4ccccc34)on2)cc1 | LN-229 | MTS | 72 h | < 4.00 |
| Cc1ncsc1-c1ccc([C@H](C)NC(=O)[C@@H]2C[C@@H](O)CN2C(=O)[C@@H](NC(=O)CCCCCCCCCS(=O)(=O)NC(=O)c2nc(N3CCc4cccc(C(=O)Nc5nc6ccccc6s5)c4C3)ccc2-c2cnn(CC34CC5CC(CC(C5)C3)C4)c2C)C(C)(C)C)cc1 | MOLT-4 | MTS | 48 h | 7.92 |
| COc1cc(C=NNC(=O)c2cc(-c3ccccc3)n(-c3ccc(S(N)(=O)=O)cc3)n2)cc(OC)c1OC | PaCa-2 | fluorescence | 48 h | 4.66 |
| Cc1c(-c2ccc(N3CCc4cccc(C(=O)Nc5nc6ccccc6s5)c4C3)nc2C(=O)NCCCCNc2cccc3c2C(=O)N(C2CCC(=O)NC2=O)C3=O)cnn1CC12CC3CC(CC(C3)C1)C2 (stereo not shown) | MOLT-4 | MTS | 48 h | 6.90 |
| COc1ccc(C=C(C#N)C(=O)c2c[nH]c3ccccc23)cc1 | MIA PaCa-2 | MTT | 48 h | 4.81 |
| CNc1cccc(Nc2nc(-c3ccncc3)nc3c2CNCC3)c1 | DU-145 | MTT |  | 4.34 |
| c1ccc(-c2cc(CNc3cccc4cccnc34)on2)nc1 | LN-229 | MTS | 72 h | 4.64 |
| COc1cc([C@@H]2c3cc4c(cc3[C@@H](O[C@@H]3O[C@@H]5CO[C@@H](C)O[C@H]5[C@H](O)[C@H]3O)[C@H]3COC(=O)[C@H]23)OCO4)cc(OC)c1O | LN-229 | MTS | 72 h | 5.32 |
| COc1ccc(C=C(C#N)C(=O)c2c[nH]c3ccccc23)cc1OC | MIA PaCa-2 | MTT | 48 h | 4.43 |
| Cc1ncsc1-c1ccc([C@H](C)NC(=O)[C@@H]2C[C@@H](O)CN2C(=O)[C@@H](NC(=O)CCCCCCCS(=O)(=O)NC(=O)c2nc(N3CCc4cccc(C(=O)Nc5nc6ccccc6s5)c4C3)ccc2-c2cnn(CC34CC5CC(CC(C5)C3)C4)c2C)C(C)(C)C)cc1 | MOLT-4 | MTS | 48 h | 8.43 |
| O=c1cc(OCc2cc(-c3ccccc3)no2)c2ccccc2o1 | LN-229 | MTS | 72 h | < 4.00 |
| CN1C(=O)C(=O)c2cc3c(c4c2c1cc1ccccc14)OCO3 | T47D | MTT | 75 h | 4.21 |
| Cc1ncsc1-c1ccc([C@H](CC(=O)NCCCCNC(=O)c2nc(N3CCc4cccc(C(=O)Nc5nc6ccccc6s5)c4C3)ccc2-c2cnn(CC34CC5CC(CC(C5)C3)C4)c2C)NC(=O)[C@@H]2C[C@@H](O)CN2C(=O)[C@@H](NC(=O)C2(C#N)CC2)C(C)(C)C)cc1 | MOLT-4 | MTS | 48 h | 7.50 |
| Cc1ncsc1-c1ccc([C@H](C)NC(=O)[C@@H]2C[C@@H](O)CN2C(=O)[C@@H](NC(=O)CN2CCN(c3cc(-c4ccccc4O)nnc3N)CC2)C(C)(C)C)cc1 | LNCaP | ATP luminescence | 7 days | 7.82 |
| NS(=O)(=O)c1ccc(-n2nc(-c3nnc(S)o3)cc2-c2ccccc2)cc1 | PaCa-2 | fluorescence | 48 h | 4.47 |
| O=C(CSc1nc2ccccc2s1)N/N=C/c1ccc(OCC(=O)Nc2cccc(Cl)c2)cc1 | LN-229 | MTS | 72 h | 4.71 |
| O=C(NO)c1ccc(Cn2cnc3c(Nc4ccc(Cl)cc4)ncnc32)cc1 | Jurkat | MTT | 72 h | 6.04 |
| Cc1ncsc1-c1ccc([C@H](C)NC(=O)[C@@H]2C[C@@H](O)CN2C(=O)[C@@H](NC(=O)CCCCS(=O)(=O)NC(=O)c2nc(N3CCc4cccc(C(=O)Nc5nc6ccccc6s5)c4C3)ccc2-c2cnn(CC34CC5CC(CC(C5)C3)C4)c2C)C(C)(C)C)cc1 | MOLT-4 | MTS | 48 h | 8.08 |
| N#CC(=Cc1cn(Cc2ccc(Cl)cc2)c2ccccc12)C(=O)c1c[nH]c2ccccc12 | MIA PaCa-2 | MTT | 48 h | 5.31 |
| Cc1ncsc1-c1ccc([C@H](C)NC(=O)[C@@H]2C[C@@H](O)CN2C(=O)[C@@H](NC(=O)CCCCCCCNC(=O)c2nc(N3CCc4cccc(C(=O)Nc5nc6ccccc6s5)c4C3)ccc2-c2cnn(CC34CC5CC(CC(C5)C3)C4)c2C)C(C)(C)C)cc1 | MOLT-4 | MTS | 48 h | 7.19 |
| Cn1nnc2c(C(N)=O)ncn2c1=O | LN-229 | MTT |  | 2.22 |
| FC(F)(F)c1ccc(-c2cc(CNc3cccc4cccnc34)on2)cc1 | LN-229 | MTS | 72 h | 4.29 |
| Cc1ncsc1-c1ccc([C@@H](C)NC(=O)[C@H]2C[C@H](O)CN2C(=O)[C@H](NC(=O)CCCCNC(=O)C23CC4CC(CC(Cn5ncc(-c6ccc(N7CCc8cccc(C(=O)Nc9nc%10ccccc%10s9)c8C7)nc6C(=O)O)c5C)(C4)C2)C3)C(C)(C)C)cc1 | MOLT-4 | MTS | 48 h | < 6.00 |
